From ChEMBL document CHEMBL4130545, “Lupane-Type Triterpenes of Phoradendron vernicosum” (J Nat Prod, 2017)

How the values were obtained:
[1] = test system: HEp-2; assay: Antiproliferative activity in human Hep2 cells by sulforhodamine B assay; type: functional, cell-based
In short: (§1)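 Cells grown in D-MEM with 10% (v/v) FBS, 100 U/mL penicillin G and 100 μg/mL streptomycin, at 37 °C under 5% CO2 and 95% humidity. Cytotoxic and antiproliferative effects were measured by the sulforhodamine B method of Skehan et al. CC50 (cytotoxic) or IC50 (antiproliferative) is the concentration giving 50% growth reduction. Docetaxel was the positive control. Triplicate tests.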

[2] = Selectivity index, ratio of cytotoxic CC50 for African green monkey Vero cells to cytotoxic CC50 for human SiHa cells; type: toxicity; conditions: Vero cells versus SiHa cells, read-out: Selectivity Index
In short: (§2)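 Selectivity index for harmfulness to normal cells: the normal-cell (Vero or HEK293) CC50 or IC50 over the cancer-cell value from the same assay type. Each value is from sulforhodamine B growth-reduction tests done in triplicate in D-MEM/10% FBS at 37 °C, 5% CO2.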

[3] = Selectivity index, ratio of antiproliferative IC50 for HEK293 cells to antiproliferative IC50 for human KB cells; type: toxicity; conditions: HEK293 cells versus KB cells, read-out: Ratio IC50; in short: as §2
[4] = Selectivity index, ratio of cytotoxic CC50 for HEK293 cells to cytotoxic CC50 for human KB cells; type: toxicity; conditions: HEK293 cells versus KB cells, read-out: Selectivity Index; in short: as §2
[5] = test system: SiHa; assay: Antiproliferative activity in human SiHa cells by sulforhodamine B assay; type: functional, cell-based; in short: as §1
[6] = test system: SiHa; assay: Cytotoxic activity in human SiHa cells by sulforhodamine B assay; type: functional
In short: (§3)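 Cell lines grown in D-MEM with 10% (v/v) FBS, 100 U/mL penicillin G and 100 μg/mL streptomycin at 37 °C, 5% CO2, 95% humidity. Cytotoxicity was measured by the Skehan method. CC50 was taken as the concentration that reduces cell growth by 50%. Docetaxel served as positive control, and each test was run in triplicate.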

[7] = test system: Vero; assay: Antiproliferative activity in African green monkey Vero cells by sulforhodamine B assay; type: cell-based; conditions: Chlorocebus sabaeus; in short: as §1
[8] = Selectivity index, ratio of cytotoxic CC50 for African green monkey Vero cells to cytotoxic CC50 for human MDA-MB-231 cells; type: toxicity; conditions: Vero cells versus MDA-MB-231 cells, read-out: Selectivity Index; in short: as §2
[9] = test system: HEK293; assay: Antiproliferative activity in HEK293 cells by sulforhodamine B assay; type: cell-based; conditions: Homo sapiens; in short: as §1
[10] = Selectivity index, ratio of cytotoxic CC50 for African green monkey Vero cells to cytotoxic CC50 for human KB cells; type: toxicity; conditions: Vero cells versus KB cells, read-out: Selectivity Index; in short: as §2
[11] = Selectivity index, ratio of cytotoxic CC50 for HEK293 cells to cytotoxic CC50 for human MDA-MB-231 cells; type: toxicity; conditions: HEK293 cells versus MDA-MB-231 cells, read-out: Selectivity Index; in short: as §2
[12] = test system: HeLa; assay: Cytotoxic activity in human HeLa cells by sulforhodamine B assay; type: functional; in short: as §3
[13] = test system: DU-145; assay: Antiproliferative activity in human DU145 cells by sulforhodamine B assay; type: functional, cell-based; in short: as §1
[14] = test system: HeLa; assay: Antiproliferative activity in human HeLa cells by sulforhodamine B assay; type: functional, cell-based; in short: as §1
[15] = test system: MCF7; assay: Antiproliferative activity in human MCF7 cells by sulforhodamine B assay; type: functional, cell-based; in short: as §1
[16] = Selectivity index, ratio of antiproliferative IC50 for HEK293 cells to antiproliferative IC50 for human MCF7 cells; type: toxicity; conditions: HEK293 cells versus MCF7 cells, read-out: Ratio IC50; in short: as §2
[17] = Selectivity index, ratio of cytotoxic CC50 for HEK293 cells to cytotoxic CC50 for human MCF7 cells; type: toxicity; conditions: HEK293 cells versus MCF7 cells, read-out: Selectivity Index; in short: as §2
[18] = test system: DU-145; assay: Cytotoxic activity in human DU145 cells by sulforhodamine B assay; type: functional; in short: as §3
[19] = Selectivity index, ratio of cytotoxic CC50 for African green monkey Vero cells to cytotoxic CC50 for human HeLa cells; type: toxicity; conditions: Vero cells versus HeLa cells, read-out: Selectivity Index; in short: as §2
[20] = test system: HEp-2; assay: Cytotoxic activity in human Hep2 cells by sulforhodamine B assay; type: functional; in short: as §3
[21] = Selectivity index, ratio of cytotoxic CC50 for African green monkey Vero cells to cytotoxic CC50 for human Hep2 cells; type: toxicity; conditions: Vero cells versus Hep2 cells, read-out: Selectivity Index
[22] = Selectivity index, ratio of cytotoxic CC50 for HEK293 cells to cytotoxic CC50 for human HeLa cells; type: toxicity; conditions: HEK293 cells versus HeLa cells, read-out: Selectivity Index; in short: as §2
[23] = Selectivity index, ratio of antiproliferative IC50 for African green monkey Vero cells to antiproliferative IC50 for human KB cells; type: toxicity; conditions: Vero cells versus KB cells, read-out: Ratio IC50; in short: as §2
[24] = test system: MCF7; assay: Cytotoxic activity in human MCF7 cells by sulforhodamine B assay; type: functional; in short: as §3
[25] = test system: KB; assay: Cytotoxic activity in human KB cells by sulforhodamine B assay; type: functional; in short: as §3
[26] = test system: MDA-MB-231; assay: Antiproliferative activity in human MDA-MB-231 cells by sulforhodamine B assay; type: functional, cell-based; in short: as §1
[27] = Selectivity index, ratio of cytotoxic CC50 for African green monkey Vero cells to cytotoxic CC50 for human MCF7 cells; type: toxicity; conditions: Vero cells versus MCF7 cells, read-out: Selectivity Index; in short: as §2
[28] = Selectivity index, ratio of antiproliferative IC50 for HEK293 cells to antiproliferative IC50 for human SiHa cells; type: toxicity; conditions: HEK293 cells versus SiHa cells, read-out: Ratio IC50; in short: as §2
[29] = Selectivity index, ratio of antiproliferative IC50 for African green monkey Vero cells to antiproliferative IC50 for human HeLa cells; type: toxicity; conditions: Vero cells versus HeLa cells, read-out: Ratio IC50; in short: as §2
[30] = Cytotoxic activity in HEK293 cells by sulforhodamine B assay; type: cell-based; conditions: human; in short: as §1
[31] = test system: MDA-MB-231; assay: Cytotoxic activity in human MDA-MB-231 cells by sulforhodamine B assay; type: functional; in short: as §3
[32] = Cytotoxic activity in African green monkey Vero cells by sulforhodamine B assay; type: cell-based; conditions: chlorocebus sabaeus; in short: as §1
[33] = Selectivity index, ratio of antiproliferative IC50 for African green monkey Vero cells to antiproliferative IC50 for human SiHa cells; type: toxicity; conditions: Vero cells versus SiHa cells, read-out: Ratio IC50; in short: as §2
[34] = Selectivity index, ratio of antiproliferative IC50 for HEK293 cells to antiproliferative IC50 for human HeLa cells; type: toxicity; conditions: HEK293 cells versus HeLa cells, read-out: Ratio IC50; in short: as §2
[35] = Selectivity index, ratio of antiproliferative IC50 for African green monkey Vero cells to antiproliferative IC50 for human MCF7 cells; type: toxicity; conditions: Vero cells versus MCF7 cells, read-out: Ratio IC50; in short: as §2
[36] = Selectivity index, ratio of cytotoxic CC50 for HEK293 cells to cytotoxic CC50 for human SiHa cells; type: toxicity; conditions: HEK293 cells versus SiHa cells, read-out: Selectivity Index; in short: as §2
[37] = Selectivity index, ratio of cytotoxic CC50 for HEK293 cells to cytotoxic CC50 for human Hep2 cells; type: toxicity; conditions: HEK293 cells versus Hep2 cells, read-out: Selectivity Index; in short: as §2
[38] = test system: KB; assay: Antiproliferative activity in human KB cells by sulforhodamine B assay; type: functional, cell-based; in short: as §1
[39] = Selectivity index, ratio of antiproliferative IC50 for African green monkey Vero cells to antiproliferative IC50 for human DU145 cells; type: toxicity; conditions: Vero cells versus DU145 cells, read-out: Ratio IC50
[40] = Selectivity index, ratio of cytotoxic CC50 for African green monkey Vero cells to cytotoxic CC50 for human DU145 cells; type: toxicity; conditions: Vero cells versus DU145 cells, read-out: Selectivity Index; in short: as §2
[41] = Selectivity index, ratio of antiproliferative IC50 for African green monkey Vero cells to antiproliferative IC50 for human MDA-MB-231 cells; type: toxicity; conditions: Vero cells versus MDA-MB-231 cells, read-out: Ratio IC50
[42] = Selectivity index, ratio of antiproliferative IC50 for HEK293 cells to antiproliferative IC50 for human DU145 cells; type: toxicity; conditions: HEK293 cells versus DU145 cells, read-out: Ratio IC50
[43] = Selectivity index, ratio of antiproliferative IC50 for HEK293 cells to antiproliferative IC50 for human MDA-MB-231 cells; type: toxicity; conditions: HEK293 cells versus MDA-MB-231 cells, read-out: Ratio IC50
[44] = Selectivity index, ratio of cytotoxic CC50 for HEK293 cells to cytotoxic CC50 for human DU145 cells; type: toxicity; conditions: HEK293 cells versus DU145 cells, read-out: Selectivity Index
[45] = Selectivity index, ratio of antiproliferative IC50 for African green monkey Vero cells to antiproliferative IC50 for human Hep2 cells; type: toxicity; conditions: Vero cells versus Hep2 cells, read-out: Ratio IC50; in short: as §2
[46] = Selectivity index, ratio of antiproliferative IC50 for HEK293 cells to antiproliferative IC50 for human Hep2 cells; type: toxicity; conditions: HEK293 cells versus Hep2 cells, read-out: Ratio IC50

C=C(C)[C@@H]1CC[C@]2(C(=O)O)CC[C@]3(C)[C@H](CC[C@@H]4[C@@]5(C)CC[C@H](O)C(C)(C)[C@@H]5CC[C@]43C)[C@@H]12 [BETULINIC ACID]
IC50 [1]: > 500000 nM | selectivity ratio [2]: 13 | selectivity ratio [3]: 12 | selectivity ratio [4]: 5.1 | IC50 [5]: 70100 nM | CC50 [6]: 28900 nM | IC50 [7]: 72100 nM | selectivity ratio [8]: 0.4 | IC50 [9]: 336000 nM | selectivity ratio [10]: 2.4 | selectivity ratio [11]: 0.8 | CC50 [12]: 32600 nM | IC50 [13]: > 500000 nM | IC50 [14]: 47600 nM | IC50 [15]: 56300 nM | selectivity ratio [16]: 6 | selectivity ratio [17]: 1.6 | CC50 [18]: > 500000 nM | selectivity ratio [19]: 1.6 | CC50 [20]: 48200 nM | selectivity ratio [21]: 1.3 | selectivity ratio [22]: 2.5 | selectivity ratio [23]: 2.6 | CC50 [24]: 49600 nM | CC50 [25]: 15600 nM | IC50 [26]: > 500000 nM | selectivity ratio [27]: 0.7 | selectivity ratio [28]: 4.8 | selectivity ratio [29]: 1.5 | CC50 [30]: 80000 nM | CC50 [31]: 94300 nM | CC50 [32]: 38100 nM | selectivity ratio [33]: 1 | selectivity ratio [34]: 7 | selectivity ratio [35]: 1.3 | selectivity ratio [36]: 2.8 | selectivity ratio [37]: 1.6 | IC50 [38]: 28100 nM

CC(=O)O[C@@]12CO[C@@H]1C[C@H](O)[C@@]1(C)C(=O)[C@H](O)C3=C(C)[C@@H](OC(=O)[C@H](O)[C@@H](NC(=O)OC(C)(C)C)c4ccccc4)C[C@@](O)([C@@H](OC(=O)c4ccccc4)[C@H]21)C3(C)C [DOCETAXEL ANHYDROUS]
IC50 [1]: 60 nM | selectivity ratio [2]: 5.9 | selectivity ratio [3]: 2.2 | selectivity ratio [4]: 8.8 | IC50 [5]: 90 nM | selectivity ratio [39]: 13 | CC50 [6]: 220 nM | IC50 [7]: 130 nM | selectivity ratio [8]: 6.8 | IC50 [9]: 110 nM | selectivity ratio [10]: 7.2 | selectivity ratio [11]: 8.4 | CC50 [12]: 90 nM | selectivity ratio [40]: 1.6 | selectivity ratio [41]: 1.9 | IC50 [13]: 10 nM | IC50 [14]: 70 nM | selectivity ratio [42]: 11 | IC50 [15]: 10 nM | selectivity ratio [16]: 11 | selectivity ratio [17]: 160 | CC50 [18]: 810 nM | selectivity ratio [19]: 14.4 | CC50 [20]: 60 nM | selectivity ratio [21]: 21.6 | selectivity ratio [22]: 17.7 | selectivity ratio [23]: 2.6 | CC50 [24]: 10 nM | selectivity ratio [43]: 1.6 | CC50 [25]: 180 nM | IC50 [26]: 70 nM | selectivity ratio [27]: 130 | selectivity ratio [28]: 1.2 | selectivity ratio [29]: 1.9 | CC50 [30]: 1600 nM | CC50 [31]: 190 nM | CC50 [32]: 1300 nM | selectivity ratio [33]: 1.4 | selectivity ratio [34]: 1.6 | selectivity ratio [44]: 2 | selectivity ratio [35]: 13 | selectivity ratio [36]: 7.3 | selectivity ratio [37]: 26.6 | selectivity ratio [45]: 2.2 | selectivity ratio [46]: 1.8 | IC50 [38]: 50 nM
